Measured values taken from publication PMC5970367 (Chembiochem : a European journal of chemical biology, 2017).

Key:
[1] = tested on: 5′-fluorescein labeled HCV SLIIb; test: Reaction kinetics via fluorescence; format: biochemical, hepatitis C virus; details: pseudo Michaelis-Menten, catalytic efficiency
Method in brief: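 Copper–peptide complexes were formed at 1.1:1 peptide:Cu. Each complex was added to 333 nM 5′-fluorescein-SLIIb with 1 mM ascorbic acid and 1 mM H2O2 in 20 mM HEPES (pH 7.4, 100 mM NaCl) at 25 °C. Fluorescence loss was followed at ex 491/em 518 nm and converted to RNA concentration by a calibration curve. Initial velocities were plotted against catalyst concentration and fit to Michaelis–Menten to give KM and kcat. Values are the mean of ≥3 trials.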

[2] = tested on: fluorescein-labeled IRES SLIIb; test: Time-dependent MALDI-TOF mass spectrometry of SLIIb cleavage; format: biochemical, hepatitis C virus; details: for Initial Rate (%Overhang/min), 2′, 3′-cPO4: overhang 2′,3′-cyclic phosphates; for Initial Rate (%Overhang/min), 2′, 3′-cPO4 / Initial Rate (%Overhang/min), 3′-AL / Initial Rate (%Overhang/min), 3′-OH / Initial Rate (%Overhang/min), 3′-PO4 / Initial Rate (%Overhang/min), 3′-PGA / Initial Rate (%Overhang/min), 3′-PG / Initial Rate (%Overhang/min), 5′-AL / Initial Rate (%Overhang/min), 5′-GemDiol / Initial Rate (%Overhang/min), 5′-OH / Initial Rate (%Overhang/min), 5′-PO4 / Initial Rate (%Overhang/min), 5′-PPA: MALDI-TOF time dependence; for Initial Rate (%Overhang/min), 3′-AL: overhang 3′-aldehyde; for Initial Rate (%Overhang/min), 3′-OH: overhang 3′-hydroxyl; for Initial Rate (%Overhang/min), 3′-PO4: overhang 3′-phosphates; for Initial Rate (%Overhang/min), 3′-PGA: overhang 3′-phosphoglycaldehyde; for Initial Rate (%Overhang/min), 3′-PG: overhang 3′-phosphoglycolate; for Initial Rate (%Overhang/min), 5′-AL: overhang 5′-aldehyde; for Initial Rate (%Overhang/min), 5′-GemDiol: overhang 5′-geminal diol; for Initial Rate (%Overhang/min), 5′-OH: overhang 5′-hydroxyl; for Initial Rate (%Overhang/min), 5′-PO4: overhang 5′-phosphate; for Initial Rate (%Overhang/min), 5′-PPA: overhang 5′-phosphopropenal; for Relative Initial Rate (Normalized Intensity/min × 1000), position A6 / Relative Initial Rate (Normalized Intensity/min × 1000), position A15 / Relative Initial Rate (Normalized Intensity/min × 1000), position A19 / Relative Initial Rate (Normalized Intensity/min × 1000), position A27 / Relative Initial Rate (Normalized Intensity/min × 1000), position A30 / Relative Initial Rate (Normalized Intensity/min × 1000), position C10 / Relative Initial Rate (Normalized Intensity/min × 1000), position C33 / Relative Initial Rate (Normalized Intensity/min × 1000), position G5 / Relative Initial Rate (Normalized Intensity/min × 1000), position G9 / Relative Initial Rate (Normalized Intensity/min × 1000), position G11 / Relative Initial Rate (Normalized Intensity/min × 1000), position G28 / Relative Initial Rate (Normalized Intensity/min × 1000), position U12 / Relative Initial Rate (Normalized Intensity/min × 1000), position U14 / Relative Initial Rate (Normalized Intensity/min × 1000), position U25 / Relative Initial Rate (Normalized Intensity/min × 1000), position U26 / Relative Initial Rate (Normalized Intensity/min × 1000), position U29 / Relative Initial Rate (Normalized Intensity/min × 1000), position U31: 10 μM SLIIb, 10 μM copper-peptide
Method in brief: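 Reactions contained 10 μM Fl-SLIIb, 10 μM Cu–peptide, 1 mM ascorbate and 1 mM H2O2, and were sampled at 2–180 min. They were quenched on ice, C18-desalted, and analysed by negative-ion reflectron MALDI-TOF (HPA/ammonium citrate matrix, ≥1000 shots). Peaks with m/z >1500 and S/N >5 were assigned against expected product masses. Products were summed per overhang type and expressed as a fraction at each time point. Initial rate was taken from the linear region (first ~40 min).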

Substance | kcat/KM [1] [M⁻¹ s⁻¹] | Initial Rate (%Overhang/min), 2′, 3′-cPO4 [2] [%Overhang/min] | Initial Rate (%Overhang/min), 3′-AL [2] [%Overhang/min] | Initial Rate (%Overhang/min), 3′-OH [2] [%Overhang/min] | Initial Rate (%Overhang/min), 3′-PO4 [2] [%Overhang/min] | Initial Rate (%Overhang/min), 3′-PGA [2] [%Overhang/min] | Initial Rate (%Overhang/min), 3′-PG [2] [%Overhang/min] | Initial Rate (%Overhang/min), 5′-AL [2] [%Overhang/min] | Initial Rate (%Overhang/min), 5′-GemDiol [2] [%Overhang/min] | Initial Rate (%Overhang/min), 5′-OH [2] [%Overhang/min] | Initial Rate (%Overhang/min), 5′-PO4 [2] [%Overhang/min] | Initial Rate (%Overhang/min), 5′-PPA [2] [%Overhang/min] | Relative Initial Rate (Normalized Intensity/min × 1000), position A6 [2] | Relative Initial Rate (Normalized Intensity/min × 1000), position A15 [2] | Relative Initial Rate (Normalized Intensity/min × 1000), position A19 [2] | Relative Initial Rate (Normalized Intensity/min × 1000), position A27 [2] | Relative Initial Rate (Normalized Intensity/min × 1000), position A30 [2] | Relative Initial Rate (Normalized Intensity/min × 1000), position C10 [2] | Relative Initial Rate (Normalized Intensity/min × 1000), position C33 [2] | Relative Initial Rate (Normalized Intensity/min × 1000), position G5 [2] | also measured
GGHFRFK-Cu [12-Cu] | 167 | – | – | – | – | – | – | – | – | – | – | – | – | – | – | – | – | – | – | – | –
GGHYRFA-Cu [7-Cu] | 417 | 0.1 ± 0.1 | 0.8 ± 0.1 | 0.4 ± 0.1 | 0.1 ± 0.1 | 0.6 ± 0.2 | 0.2 ± 0.1 | 1.5 ± 0.5 | 0.2 ± 0.1 | 1.1 ± 0.2 | 0.5 ± 0.2 | 0.5 ± 0.1 | - ^a | - ^a | 0.8 ± 0.4 Normalized Intensity/min × 1000 | - ^a | 1.0 ± 0.4 Normalized Intensity/min × 1000 | - ^a | - ^a | - ^a | Relative Initial Rate (Normalized Intensity/min × 1000), position G9 [2]: <1 Normalized Intensity/min × 1000; Relative Initial Rate (Normalized Intensity/min × 1000), position G11 [2]: 1.6 ± 0.7 Normalized Intensity/min × 1000; Relative Initial Rate (Normalized Intensity/min × 1000), position G28 [2]: - ^a; Relative Initial Rate (Normalized Intensity/min × 1000), position U12 [2]: <1 Normalized Intensity/min × 1000; Relative Initial Rate (Normalized Intensity/min × 1000), position U14 [2]: - ^a; Relative Initial Rate (Normalized Intensity/min × 1000), position U25 [2]: <1 Normalized Intensity/min × 1000; Relative Initial Rate (Normalized Intensity/min × 1000), position U26 [2]: <1 Normalized Intensity/min × 1000; Relative Initial Rate (Normalized Intensity/min × 1000), position U29 [2]: 2.9 ± 0.6 Normalized Intensity/min × 1000; Relative Initial Rate (Normalized Intensity/min × 1000), position U31 [2]: - ^a
GGHYAFK-Cu [5-Cu] | 300 | 0.2 ± 0.1 | 0.2 ± 0.1 | 1.2 ± 0.1 | 0.8 ± 0.1 | 0.1 ± 0.1 | 0.1 ± 0.1 | 1.0 ± 0.2 | 0.5 ± 0.1 | 0.6 ± 0.1 | 1.5 ± 0.6 | 0.2 ± 0.1 | - ^a | - ^a | 1.0 ± 0.7 Normalized Intensity/min × 1000 | 1.1 ± 0.3 Normalized Intensity/min × 1000 | - ^a | 1.0 ± 0.2 Normalized Intensity/min × 1000 | <1 Normalized Intensity/min × 1000 | <1 Normalized Intensity/min × 1000 | Relative Initial Rate (Normalized Intensity/min × 1000), position G9 [2]: - ^a; Relative Initial Rate (Normalized Intensity/min × 1000), position G11 [2]: - ^a; Relative Initial Rate (Normalized Intensity/min × 1000), position G28 [2]: - ^a; Relative Initial Rate (Normalized Intensity/min × 1000), position U12 [2]: <1 Normalized Intensity/min × 1000; Relative Initial Rate (Normalized Intensity/min × 1000), position U14 [2]: - ^a; Relative Initial Rate (Normalized Intensity/min × 1000), position U25 [2]: 3.1 ± 0.6 Normalized Intensity/min × 1000; Relative Initial Rate (Normalized Intensity/min × 1000), position U26 [2]: - ^a; Relative Initial Rate (Normalized Intensity/min × 1000), position U29 [2]: - ^a; Relative Initial Rate (Normalized Intensity/min × 1000), position U31 [2]: - ^a
GGHKFRY-Cu [8-Cu] | 120 | 0.1 ± 0.1 | 0.2 ± 0.1 | 0.4 ± 0.1 | 1.3 ± 0.2 | 0.3 ± 0.1 | 0.1 ± 0.1 | 0.9 ± 0.1 | 0.5 ± 0.1 | 1.1 ± 0.4 | 0.7 ± 0.1 | 0.7 ± 0.1 | - ^a | - ^a | - ^a | 1.1 ± 0.3 Normalized Intensity/min × 1000 | <1 Normalized Intensity/min × 1000 | - ^a | - ^a | 3.7 ± 1.8 Normalized Intensity/min × 1000 | Relative Initial Rate (Normalized Intensity/min × 1000), position G9 [2]: - ^a; Relative Initial Rate (Normalized Intensity/min × 1000), position G11 [2]: 0.6 ± 0.2 Normalized Intensity/min × 1000; Relative Initial Rate (Normalized Intensity/min × 1000), position G28 [2]: <1 Normalized Intensity/min × 1000; Relative Initial Rate (Normalized Intensity/min × 1000), position U12 [2]: - ^a; Relative Initial Rate (Normalized Intensity/min × 1000), position U14 [2]: - ^a; Relative Initial Rate (Normalized Intensity/min × 1000), position U25 [2]: <1 Normalized Intensity/min × 1000; Relative Initial Rate (Normalized Intensity/min × 1000), position U26 [2]: <1 Normalized Intensity/min × 1000; Relative Initial Rate (Normalized Intensity/min × 1000), position U29 [2]: <1 Normalized Intensity/min × 1000; Relative Initial Rate (Normalized Intensity/min × 1000), position U31 [2]: - ^a
GGHNRFK-Cu [10-Cu] | 67 | – | – | – | – | – | – | – | – | – | – | – | – | – | – | – | – | – | – | – | –
GGHARFK-Cu [4-Cu] | 633 | 0.5 ± 0.1 | 0.5 ± 0.1 | 1.2 ± 0.4 | 0.1 ± 0.1 | 1.1 ± 0.4 | 1.5 ± 0.4 | 0.2 ± 0.1 | 0.8 ± 0.1 | 1.1 ± 0.4 | 0.4 ± 0.1 | 1.4 ± 0.3 | - ^a | 14.2 ± 4.6 Normalized Intensity/min × 1000 | 2.9 ± 1.4 Normalized Intensity/min × 1000 | 2.1 ± 0.3 Normalized Intensity/min × 1000 | <1 Normalized Intensity/min × 1000 | - ^a | - ^a | - ^a | Relative Initial Rate (Normalized Intensity/min × 1000), position G9 [2]: 2.0 ± 0.5 Normalized Intensity/min × 1000; Relative Initial Rate (Normalized Intensity/min × 1000), position G11 [2]: - ^a; Relative Initial Rate (Normalized Intensity/min × 1000), position G28 [2]: - ^a; Relative Initial Rate (Normalized Intensity/min × 1000), position U12 [2]: - ^a; Relative Initial Rate (Normalized Intensity/min × 1000), position U14 [2]: - ^a; Relative Initial Rate (Normalized Intensity/min × 1000), position U25 [2]: - ^a; Relative Initial Rate (Normalized Intensity/min × 1000), position U26 [2]: 1.9 ± 0.4 Normalized Intensity/min × 1000; Relative Initial Rate (Normalized Intensity/min × 1000), position U29 [2]: - ^a; Relative Initial Rate (Normalized Intensity/min × 1000), position U31 [2]: 1.4 ± 0.4 Normalized Intensity/min × 1000
GGHDRFK-Cu [9-Cu] | 550 | – | – | – | – | – | – | – | – | – | – | – | – | – | – | – | – | – | – | – | –
